Compound activity: PubChem, several laboratories
Most compounds without a hit are left out; they make up all but 5.6% or so of the library.
CHOP inh – CHOP inhibition in unfolded protein response; 220,000 compounds, 3.8% hits; AID 2732; inhibition, % at 10 µM; CHO-K1 CHOP-promoter luciferase, tunicamycin-induced, 15-18 h;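 active = compounds that reduced the stress-induced luciferase reporter signal by more than about 70% of percent inhibition, limit read from the data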;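 note: 0% = tunicamycin plus vehicle and 100% = wells without tunicamycin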
aDG glyco act – alpha-DG glycosylation activation. 360,000 compounds, 0.22% hits. activation, % at 10 µM. Pro5-aDG cells, alpha-DG glycosylation AlphaScreen (IIH6); 0% Pro5, 100% B10-LARGE cell signal;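 active = activation of at least 8% versus controls, or a plate z-score of at least 8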;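 note: Pro5 are CHO cells carrying HIG-tagged alpha-DG that lacks glycosylation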
UPR CHOP act – activators of apoptotic arm of unfolded protein response (CHOP). activation, % at 10 µM. 330,000 compounds, 0.34% hits. CHO-CHOP luciferase reporter, UPR activation, luminescence; percent of tunicamycin response over DMSO baseline. AID 449763;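 active = at 10 µM dose, activation of 40% or more, normalized to positive control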;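 note: 100% = tunicamycin at 10 µg/mL and 0% = DMSO alone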
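Test system: CHO-CHOP cells, stable luciferase reporter of PERK-eIF2a-CHOP signalling | Quantity: 500 CHO-CHOP cells per well | Buffer or medium: F12 plus 10% serum | Compound dosing: 10 µM single point, 0.5% DMSO | Schedule: 6 h compound treatment, 37 °C | Signal: Luciferase luminescence | Control set: Tunicamycin high control, DMSO low control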
MPTP block – permeability transition pore inhibition. 360,000 compounds, 1.4% hits. AID 602449. inhibition, % at 10 µM. isolated mouse mitochondria, Ca2+ swelling absorbance, 30 min;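 active = inhibition of 50% or more, scaled per plate between neutral and stimulator controls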;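 note: 0% = DMSO wells given calcium and 100% = 1 mM EGTA wells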
GRIN3A LBD mod – NR3A (human) ligand-binding domain modulation. Tm shift relative to glycine control, % at 25 µM. NR3A LBD differential scanning fluorimetry, Tm shift; 0% = protein alone, 100% = glycine-bound protein. 340,000 compounds, 2.5% hits;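 active = melting temperature shift of at least 10% of the positive control shift, at one fixed dose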
UPR XBP1 act – activators of adaptive arm of unfolded protein response (XBP1) | AID 463104 | 330,000 compounds, 0.33% hits | activation, % at 20 µM | CHO-XBP1 luciferase reporter, IRE1-XBP1 UPR activation, luminescence; percent of tunicamycin response, DMSO as zero;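 active = versus positive control, 20 µM dose yields 30% or more activation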;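 note: 100% = tunicamycin at 10 µg/mL and 0% = DMSO only wells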
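Assay system: CHO-XBP1 luciferase reporter cells; Schedule: 6 h treatment, 37 °C; Detection: glow luminescence from Steady-Glo reagent; Benchmarks: high control tunicamycin 10 µg/mL final, low control DMSO vehicle only.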
MPTP counter – mitochondrial membrane potential, counter-screen; inhibition, % at 10 µM; shares compounds with MPTP block; AID 624504; 5,000 compounds, 78% hits; isolated mitochondria, Rhodamine 123 fluorescence; in the data active = inhibition above about 22%;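 note: 0% = DMSO vehicle and 100% = positive control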
MPTP swell DR – MPTP inhibition, dose response swelling confirmation | shares compounds with MPTP block | isolated mitochondria swelling, absorbance | IC50, µM | 780 compounds, 58% hits; in the data active = IC50 below about 20 µM
MPTP cs DR – counter-screen for mitochondrial permeability transition pore inhibitors, dose response | shares compounds with MPTP block | isolated mitochondria counterscreen, fluorescence read-out | IC50, µM | 780 compounds, 49% hits | AID 651564; in the data active = IC50 below about 80 µM
The depositor's hits bear a star; i = inactive; . = no result shown.

SMILES | CHOP inh | aDG glyco act | UPR CHOP act | MPTP block | GRIN3A LBD mod | UPR XBP1 act | MPTP counter | others
Cc1cccc(C(=O)NNC(=O)C2CC2)c1 | . | 0 | 0 | 0 | -2 | -3 | .
O=C(/C=C/c1ccc(F)cc1)N1CC[C@@]2(O)CCCC[C@H]2C1 | 6 | 0 | 2 | 2 | -2 | -2 | .
COc1ccc(NS(=O)(=O)c2cccc(C(=O)NN=Cc3ccc(OC)c(O)c3)c2)cc1 | . | 0 | 1 | 1 | -1 | -2 | .
CCOc1ccc(-c2cc(CCCC(=O)Nc3cccc(OC)c3)no2)cc1 | . | 0 | -5 | -2 | 2 | -6 | .
Cc1ccc([C@@H]2CC(=O)[C@@H]3CN(S(=O)(=O)c4ccccc4C)[C@H](c4ccc(Cl)cc4)C[C@@H]3N2S(=O)(=O)c2ccc(C)cc2)cc1 | . | 2 | . | 58* | . | . | 77*
OC(COCc1ccccc1)CN1CCN(c2ccccc2)CC1 (stereo unspecified) | 0 | 0 | 1 | -1 | 2 | -4 | .
CCOC(=O)c1c(-c2ccc(C)o2)csc1NC(=O)CSc1nnc(C)s1 | 27 | 0 | 0 | 5 | 1 | 2 | .
COc1ccc(NCc2nc3ccccc3n2CCOc2ccc(C)cc2)cc1 | 58 | 0 | 4 | 70* | -2 | 1 | 37*
COc1ccc(CNC(=O)c2cccc3c(-c4cccc(C(N)=O)c4)coc23)cc1OC | . | 1 | . | 86* | . | . | 83*
O=C(O)CCCNc1c(C(=O)Nc2ccc(Cl)cc2)cc([N+](=O)[O-])cc1[N+](=O)[O-] | 12 | 0 | 1 | 88* | -1 | -4 | 94*
CCN1C(=O)[C@@H]2[C@H](C1=O)[C@@H]1CC(C(=O)OC)=C[C@@H](C(=O)OC)C3C1=C(C(=O)C3(CC)CC)[C@@H]2C (stereo partly specified) | . | . | -2 | . | -1 | -2 | .
O=C(Cc1ccc(F)cc1)Nc1nc(-c2ccc(F)c(F)c2)cs1 | . | 0 | 5 | 59* | -1 | -6 | 86*
CC1Cc2ccccc2N1Cc1ccc([N+](=O)[O-])cc1 (stereo unspecified) | . | 0 | 1 | 0 | 2 | -4 | .
COc1ccc(C(=O)Nc2nc(-c3cccs3)c(NC(C)=O)s2)cc1 | -14 | 0 | -1 | -1 | 2 | -2 | .
CCCCCCCCC(=O)NC(NC(=S)N1CCOCC1)C(Cl)(Cl)Cl (stereo unspecified) | 11 | 0 | -1 | 88* | -2 | -1 | 86*
CCOC(=O)C1=CCN(S(=O)(=O)c2ccccc2C)C1c1cccc(Cl)c1 (stereo unspecified) | . | 0 | . | 0 | . | . | .
Cc1ccc2[nH]c3c(N4CCN(Cc5ccccc5)CC4)ncnc3c2c1 | 61 | 6 | 9 | 85* | -9 | 2 | 68*
C=CCn1cc(/C=N/Nc2nc3ccccc3[nH]2)c2ccccc21 | 59 | 2 | 5 | 63* | -4 | 3 | -22
CCN1/C(=C/c2ccc3cc(C)ccc3[n+]2CC)Sc2ccccc21 | 108* | 2 | -7 | 105* | -3 | -5 | 96*
O=c1[nH]c(-c2ccc(F)cc2)nc2c1sc(=S)n2-c1ccccc1 | 33 | 0 | 1 | 56* | -3 | -2 | 8 | MPTP swell DR=i;MPTP cs DR=<2.5*
N#CC1=C(N)Oc2cc(N)ccc2C1c1ccccc1Cl (stereo unspecified) | . | 0 | 1 | 2 | -1 | -1 | .
CN(C)S(=O)(=O)Oc1ccc(C(=O)Nc2cccc(C(F)(F)F)c2)cc1 | 30 | 4 | -1 | 74* | -1 | 1 | 82*
